In assay [1] the test system is MDA-MB-231. Put plainly: Antiproliferative activity against human MDA-MB-231 cells assessed as reduction in cell viability measured after 72 hrs by MTT assay. The following applies: MDA-MB-231, 72 h. A general note: Formazan colour is commonly taken as a measure of viable cells.
Assay [2] deals with Mast/stem cell growth factor receptor Kit (Homo sapiens, UniProt P10721). The assay can be described thus: Inhibition of c-Kit (unknown origin). The procedure, abridged: (§1)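 HTRF kinase assay with purified kinase protein on preloaded poly(Glu,Tyr) 4:1 substrate, 20 mg/mL. ATP at 10 mM (solution added) in buffer of 50 mM HEPES pH 7.0 with DTT, MgCl₂, MnCl₂ and 0.1% NaN₃. Compounds diluted in 1% DMSO. Reaction ran 30 min at 25 °C. Percent inhibition computed against no-enzyme (min) and full-activity (max) wells. IC50 taken from the inhibition curves.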
Chain of Mast/stem cell growth factor receptor Kit (P10721 whole entry): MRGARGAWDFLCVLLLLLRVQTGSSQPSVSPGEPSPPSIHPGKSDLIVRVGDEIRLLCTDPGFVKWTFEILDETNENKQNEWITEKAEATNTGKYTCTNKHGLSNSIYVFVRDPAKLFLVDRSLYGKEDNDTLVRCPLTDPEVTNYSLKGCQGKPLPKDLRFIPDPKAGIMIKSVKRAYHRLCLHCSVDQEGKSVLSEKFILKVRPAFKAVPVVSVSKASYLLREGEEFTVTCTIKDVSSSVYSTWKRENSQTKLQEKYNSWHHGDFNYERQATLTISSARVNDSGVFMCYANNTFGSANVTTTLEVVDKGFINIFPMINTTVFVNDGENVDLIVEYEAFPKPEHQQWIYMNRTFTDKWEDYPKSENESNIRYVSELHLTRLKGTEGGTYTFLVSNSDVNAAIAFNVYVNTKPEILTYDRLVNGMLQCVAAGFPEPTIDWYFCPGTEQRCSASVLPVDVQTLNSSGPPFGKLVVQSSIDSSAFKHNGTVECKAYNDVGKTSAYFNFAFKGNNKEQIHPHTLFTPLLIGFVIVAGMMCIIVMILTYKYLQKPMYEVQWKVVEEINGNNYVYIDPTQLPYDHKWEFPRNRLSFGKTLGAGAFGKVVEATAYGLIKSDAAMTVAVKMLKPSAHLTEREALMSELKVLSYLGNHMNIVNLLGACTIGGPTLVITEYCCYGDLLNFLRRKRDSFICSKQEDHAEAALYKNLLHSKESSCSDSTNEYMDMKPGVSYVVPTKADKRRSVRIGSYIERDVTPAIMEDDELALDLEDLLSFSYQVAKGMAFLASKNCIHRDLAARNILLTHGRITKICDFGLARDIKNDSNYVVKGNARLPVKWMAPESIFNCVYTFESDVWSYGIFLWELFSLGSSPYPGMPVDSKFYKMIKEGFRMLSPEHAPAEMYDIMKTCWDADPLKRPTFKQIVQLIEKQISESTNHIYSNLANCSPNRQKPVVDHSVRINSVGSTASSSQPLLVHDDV

Assay [3] addresses Epidermal growth factor receptor (Homo sapiens, UniProt P00533). The assay can be described thus: Inhibition of EGFR (unknown origin). The procedure, abridged:
as §1

In assay [4] the target is Macrophage-stimulating protein receptor (Homo sapiens, UniProt Q04912). The assay can be described thus: Inhibition of Ron (unknown origin). The procedure, abridged: as §1
Chain of Macrophage-stimulating protein receptor (Q04912 25-304 limits assumed): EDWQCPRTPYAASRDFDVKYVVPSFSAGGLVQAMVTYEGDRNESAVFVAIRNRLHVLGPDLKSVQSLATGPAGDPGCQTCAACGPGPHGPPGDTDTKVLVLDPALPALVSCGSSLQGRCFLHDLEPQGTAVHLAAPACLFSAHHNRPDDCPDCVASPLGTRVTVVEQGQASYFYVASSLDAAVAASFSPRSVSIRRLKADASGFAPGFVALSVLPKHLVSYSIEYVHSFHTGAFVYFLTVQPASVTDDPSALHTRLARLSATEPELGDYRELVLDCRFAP
Chain of Macrophage-stimulating protein receptor (Q04912 310-1400 limits assumed): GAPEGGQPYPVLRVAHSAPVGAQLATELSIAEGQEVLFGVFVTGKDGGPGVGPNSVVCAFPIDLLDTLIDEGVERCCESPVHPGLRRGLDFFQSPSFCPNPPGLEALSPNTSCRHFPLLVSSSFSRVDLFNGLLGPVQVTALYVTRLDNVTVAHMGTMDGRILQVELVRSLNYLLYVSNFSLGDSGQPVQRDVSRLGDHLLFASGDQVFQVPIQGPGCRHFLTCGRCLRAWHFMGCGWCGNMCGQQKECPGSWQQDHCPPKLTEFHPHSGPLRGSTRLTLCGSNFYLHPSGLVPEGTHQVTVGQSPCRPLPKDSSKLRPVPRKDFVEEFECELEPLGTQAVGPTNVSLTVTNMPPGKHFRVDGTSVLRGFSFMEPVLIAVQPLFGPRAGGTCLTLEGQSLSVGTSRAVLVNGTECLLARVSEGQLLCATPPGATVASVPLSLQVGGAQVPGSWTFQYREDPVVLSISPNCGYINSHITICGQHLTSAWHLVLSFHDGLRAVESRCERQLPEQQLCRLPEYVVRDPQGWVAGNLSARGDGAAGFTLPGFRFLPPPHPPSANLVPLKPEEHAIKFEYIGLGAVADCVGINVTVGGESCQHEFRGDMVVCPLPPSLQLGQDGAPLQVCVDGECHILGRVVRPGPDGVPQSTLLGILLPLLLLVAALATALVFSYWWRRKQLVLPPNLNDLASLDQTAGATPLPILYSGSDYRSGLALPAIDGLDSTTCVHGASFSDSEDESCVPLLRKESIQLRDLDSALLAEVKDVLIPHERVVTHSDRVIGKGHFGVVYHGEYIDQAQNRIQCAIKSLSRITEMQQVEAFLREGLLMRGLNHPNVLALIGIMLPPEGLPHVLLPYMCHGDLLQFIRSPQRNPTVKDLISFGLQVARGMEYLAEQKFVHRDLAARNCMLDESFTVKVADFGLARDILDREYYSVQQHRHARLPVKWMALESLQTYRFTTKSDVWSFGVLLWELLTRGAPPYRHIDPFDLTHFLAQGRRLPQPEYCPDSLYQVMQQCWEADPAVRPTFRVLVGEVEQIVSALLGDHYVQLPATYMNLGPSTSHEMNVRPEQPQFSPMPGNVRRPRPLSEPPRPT
Assay [5] relates to HT-29. The assay can be described thus: Antiproliferative activity against human HT-29 cells assessed as reduction in cell viability measured after 72 hrs by MTT assay. The conditions noted are these: HT-29, 72 h.
The target in assay [6] is Vascular endothelial growth factor receptor 3 (Homo sapiens, UniProt P35916). Put plainly: Inhibition of Flt4 (unknown origin). The procedure, abridged: as §1
Chain of Vascular endothelial growth factor receptor 3 (P35916 whole entry): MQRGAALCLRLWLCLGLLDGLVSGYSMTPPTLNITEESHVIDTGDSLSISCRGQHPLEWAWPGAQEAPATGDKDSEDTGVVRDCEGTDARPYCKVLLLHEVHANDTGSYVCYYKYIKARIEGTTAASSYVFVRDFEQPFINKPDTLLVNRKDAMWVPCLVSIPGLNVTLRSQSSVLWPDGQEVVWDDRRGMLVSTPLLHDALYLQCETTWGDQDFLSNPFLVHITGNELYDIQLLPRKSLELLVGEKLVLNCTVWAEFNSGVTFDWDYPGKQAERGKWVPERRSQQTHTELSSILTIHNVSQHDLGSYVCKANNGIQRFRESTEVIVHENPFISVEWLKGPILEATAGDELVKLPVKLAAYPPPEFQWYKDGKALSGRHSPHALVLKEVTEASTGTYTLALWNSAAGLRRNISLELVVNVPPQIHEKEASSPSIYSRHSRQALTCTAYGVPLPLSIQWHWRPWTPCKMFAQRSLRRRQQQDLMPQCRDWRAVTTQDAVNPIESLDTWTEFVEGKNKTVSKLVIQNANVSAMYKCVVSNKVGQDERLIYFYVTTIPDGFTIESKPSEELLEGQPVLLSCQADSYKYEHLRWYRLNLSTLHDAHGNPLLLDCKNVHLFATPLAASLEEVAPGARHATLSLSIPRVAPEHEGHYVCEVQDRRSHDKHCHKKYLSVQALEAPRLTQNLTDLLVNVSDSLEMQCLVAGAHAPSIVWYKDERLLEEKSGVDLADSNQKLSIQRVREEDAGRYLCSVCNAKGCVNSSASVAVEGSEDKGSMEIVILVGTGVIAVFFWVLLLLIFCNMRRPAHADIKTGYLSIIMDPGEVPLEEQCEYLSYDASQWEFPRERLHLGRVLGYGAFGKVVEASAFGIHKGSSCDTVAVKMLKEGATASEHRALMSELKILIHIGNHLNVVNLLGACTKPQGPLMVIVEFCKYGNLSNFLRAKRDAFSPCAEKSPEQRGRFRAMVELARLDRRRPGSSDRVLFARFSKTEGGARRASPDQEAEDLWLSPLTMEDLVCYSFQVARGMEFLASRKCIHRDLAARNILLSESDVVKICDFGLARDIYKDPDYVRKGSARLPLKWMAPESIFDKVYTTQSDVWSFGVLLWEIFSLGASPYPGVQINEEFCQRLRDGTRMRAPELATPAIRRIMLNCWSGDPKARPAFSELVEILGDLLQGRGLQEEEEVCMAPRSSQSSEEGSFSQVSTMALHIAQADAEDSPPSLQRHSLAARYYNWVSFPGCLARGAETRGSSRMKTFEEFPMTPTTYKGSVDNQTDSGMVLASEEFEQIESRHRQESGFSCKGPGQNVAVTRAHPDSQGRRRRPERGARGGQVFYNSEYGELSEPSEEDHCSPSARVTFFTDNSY
The subject of assay [7] is NCI-H460. The assay can be described thus: Antiproliferative activity against human NCI-H460 cells assessed as reduction in cell viability measured after 72 hrs by MTT assay. The following applies: NCI-H460, 72 h.
Assay [8] has as its system MDA-MB-231. Put plainly: Potency index, ratio of foretinib IC50 to test compound IC50 for antiproliferative activity against human MDA-MB-231 cells. Type of assay: functional.
Assay [9] deals with NCI-H460. The assay can be described thus: Antiproliferative activity against human NCI-H460 cells assessed as reduction in cell viability hrs by MTT assay. The conditions noted are these: TDE = time-dependent effect. It is filed as functional, cell-based.
In assay [10] the test system is NCI-H460. Put plainly: Potency index, ratio of foretinib IC50 to test compound IC50 for antiproliferative activity against human NCI-H460 cells. Type of assay: functional.
Assay [11] concerns the target T1, Receptor-type tyrosine-protein kinase FLT3 (Homo sapiens, UniProt P36888).
T1 sequence (P36888 whole entry): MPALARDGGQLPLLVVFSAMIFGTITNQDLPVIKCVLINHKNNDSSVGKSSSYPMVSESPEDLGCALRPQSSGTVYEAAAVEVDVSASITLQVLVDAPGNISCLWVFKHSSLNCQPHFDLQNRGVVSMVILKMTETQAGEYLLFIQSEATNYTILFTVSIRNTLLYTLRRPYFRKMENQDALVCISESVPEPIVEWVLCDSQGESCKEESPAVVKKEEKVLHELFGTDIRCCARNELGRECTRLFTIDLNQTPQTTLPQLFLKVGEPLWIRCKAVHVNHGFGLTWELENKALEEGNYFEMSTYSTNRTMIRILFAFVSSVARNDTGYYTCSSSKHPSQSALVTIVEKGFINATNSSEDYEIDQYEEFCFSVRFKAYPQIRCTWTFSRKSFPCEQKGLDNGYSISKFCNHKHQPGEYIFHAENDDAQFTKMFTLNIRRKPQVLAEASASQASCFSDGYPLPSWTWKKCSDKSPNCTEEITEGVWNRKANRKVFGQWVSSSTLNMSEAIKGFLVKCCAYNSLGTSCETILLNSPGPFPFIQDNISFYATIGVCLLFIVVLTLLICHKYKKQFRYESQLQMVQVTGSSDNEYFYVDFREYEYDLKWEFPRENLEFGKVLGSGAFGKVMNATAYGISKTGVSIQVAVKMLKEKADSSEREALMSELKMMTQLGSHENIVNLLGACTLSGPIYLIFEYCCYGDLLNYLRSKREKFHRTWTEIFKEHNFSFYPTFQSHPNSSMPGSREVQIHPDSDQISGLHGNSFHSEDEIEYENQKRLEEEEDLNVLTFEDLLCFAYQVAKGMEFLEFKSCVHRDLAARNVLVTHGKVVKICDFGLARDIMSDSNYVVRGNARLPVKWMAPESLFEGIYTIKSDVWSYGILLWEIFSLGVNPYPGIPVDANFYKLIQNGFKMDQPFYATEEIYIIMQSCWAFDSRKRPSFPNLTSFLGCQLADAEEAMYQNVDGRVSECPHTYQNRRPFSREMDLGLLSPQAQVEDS
Put plainly: Inhibition of FLT3 (unknown origin).

Assay [12] relates to HT-29. Put plainly: Potency index, ratio of foretinib IC50 to test compound IC50 for antiproliferative activity against human HT-29 cells. Type of assay: functional.
For assay [13], the target named is Hepatocyte growth factor receptor (Homo sapiens, UniProt P08581). Put plainly: Inhibition of c-MET (unknown origin) using poly (Glu, Tyr) 4:1 as substrate measured after 30 mins by HTRF assay.
Assay [14] deals with Vascular endothelial growth factor receptor 2 (Homo sapiens, UniProt P35968). The assay can be described thus: Inhibition of VEGFR2 (unknown origin).
Chain of Vascular endothelial growth factor receptor 2 (P35968 whole entry): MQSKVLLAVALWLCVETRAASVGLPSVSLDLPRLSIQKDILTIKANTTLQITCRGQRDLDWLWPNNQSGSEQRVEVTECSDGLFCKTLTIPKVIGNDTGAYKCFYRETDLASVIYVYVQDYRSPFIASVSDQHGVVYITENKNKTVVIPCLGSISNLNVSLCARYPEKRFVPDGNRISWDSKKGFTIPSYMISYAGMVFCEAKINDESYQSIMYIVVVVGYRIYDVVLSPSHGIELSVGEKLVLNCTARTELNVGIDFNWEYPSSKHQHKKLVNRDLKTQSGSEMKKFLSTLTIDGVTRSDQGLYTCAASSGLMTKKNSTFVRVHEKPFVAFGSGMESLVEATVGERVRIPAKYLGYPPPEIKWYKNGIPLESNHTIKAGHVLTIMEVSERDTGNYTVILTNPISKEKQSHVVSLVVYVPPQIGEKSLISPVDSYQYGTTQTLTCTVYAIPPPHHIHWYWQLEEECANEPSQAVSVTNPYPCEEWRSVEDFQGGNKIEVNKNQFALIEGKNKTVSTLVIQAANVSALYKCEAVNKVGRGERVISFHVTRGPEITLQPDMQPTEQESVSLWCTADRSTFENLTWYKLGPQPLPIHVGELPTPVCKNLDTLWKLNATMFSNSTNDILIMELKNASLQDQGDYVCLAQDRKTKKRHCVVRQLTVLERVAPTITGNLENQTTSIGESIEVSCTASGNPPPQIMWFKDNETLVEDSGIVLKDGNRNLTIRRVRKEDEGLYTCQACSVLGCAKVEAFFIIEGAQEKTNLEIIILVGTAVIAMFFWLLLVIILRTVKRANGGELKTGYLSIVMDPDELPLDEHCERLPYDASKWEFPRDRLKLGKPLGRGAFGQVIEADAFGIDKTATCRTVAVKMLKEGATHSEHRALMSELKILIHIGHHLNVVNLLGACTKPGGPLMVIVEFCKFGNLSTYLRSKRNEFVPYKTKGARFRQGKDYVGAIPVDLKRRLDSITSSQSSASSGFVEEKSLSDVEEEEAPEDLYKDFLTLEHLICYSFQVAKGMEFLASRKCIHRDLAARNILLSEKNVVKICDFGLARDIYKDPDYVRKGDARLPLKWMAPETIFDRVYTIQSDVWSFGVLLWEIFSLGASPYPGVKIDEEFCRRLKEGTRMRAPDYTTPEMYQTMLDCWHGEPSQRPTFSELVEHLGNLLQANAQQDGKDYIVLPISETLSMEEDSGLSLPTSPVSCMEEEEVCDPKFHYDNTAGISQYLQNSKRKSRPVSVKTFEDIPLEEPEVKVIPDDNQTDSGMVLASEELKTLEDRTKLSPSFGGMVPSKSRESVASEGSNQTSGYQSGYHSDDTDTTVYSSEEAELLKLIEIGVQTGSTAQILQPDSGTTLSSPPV
A further assay has as its system MKN-45. The assay can be described thus: Antiproliferative activity against human MKN-45 cells assessed as reduction in cell viability measured after 72 hrs by MTT assay. The conditions noted are these: MKN-45, 72 h.

One molecule from ChEMBL document CHEMBL4680235, “Structure-based discovery of novel 4-(2-fluorophenoxy)quinoline derivatives as c-Met inhibitors using isocyanide-involved multicomponent reactions” (Eur J Med Chem, 2020) can be followed below.

In general, IC50 refers to the concentration needed to halve the response being measured.

As for `COc1cc2nccc(Oc3ccc(NC(=O)C(OC(=O)c4ccc(F)cc4)C(C)(C)C)cc3F)c2cc1OC` (racemic), the IC50 in the assay on MDA-MB-231 [1] was 420 nM; in [2], 4.42 nM; in [3], over 10000 nM; in assay [4] it was 18.6 nM; in the assay on HT-29 [5] it was 200 nM; in assay [6], 540 nM. Besides, the IC50 with NCI-H460 [7] was found to be 140 nM; in assay [11], 6.15 nM; in assay [13] it was 2.43 nM; in assay [14], 295 nM; with MKN-45, 260 nM. Besides, the “Ratio IC50” value in the assay on MDA-MB-231 [8] is given as 1.6; in the assay with NCI-H460 [10], 1.7; in the assay with HT-29 [12] it was 1.3. Further, in the assay on NCI-H460 [9], the Activity result is “Tde”.
